In ChEMBL document CHEMBL1140894, “Non-vanillyl resiniferatoxin analogues as potent and metabolically stable transient receptor potential vanilloid 1 agonists” (Bioorg Med Chem, 2009):
Active and inactive are the calls of the source. The rule behind the calls is not given here.

Target: T1, Transient receptor potential cation channel subfamily V member 1 (Rattus norvegicus, UniProt O35433)
Assay: Agonist activity at rat TRPV1 receptor expressed in CHO cells assessed as calcium uptake
Assay type: functional, cell-based
Settings: not given

T1 sequence (O35433 whole entry): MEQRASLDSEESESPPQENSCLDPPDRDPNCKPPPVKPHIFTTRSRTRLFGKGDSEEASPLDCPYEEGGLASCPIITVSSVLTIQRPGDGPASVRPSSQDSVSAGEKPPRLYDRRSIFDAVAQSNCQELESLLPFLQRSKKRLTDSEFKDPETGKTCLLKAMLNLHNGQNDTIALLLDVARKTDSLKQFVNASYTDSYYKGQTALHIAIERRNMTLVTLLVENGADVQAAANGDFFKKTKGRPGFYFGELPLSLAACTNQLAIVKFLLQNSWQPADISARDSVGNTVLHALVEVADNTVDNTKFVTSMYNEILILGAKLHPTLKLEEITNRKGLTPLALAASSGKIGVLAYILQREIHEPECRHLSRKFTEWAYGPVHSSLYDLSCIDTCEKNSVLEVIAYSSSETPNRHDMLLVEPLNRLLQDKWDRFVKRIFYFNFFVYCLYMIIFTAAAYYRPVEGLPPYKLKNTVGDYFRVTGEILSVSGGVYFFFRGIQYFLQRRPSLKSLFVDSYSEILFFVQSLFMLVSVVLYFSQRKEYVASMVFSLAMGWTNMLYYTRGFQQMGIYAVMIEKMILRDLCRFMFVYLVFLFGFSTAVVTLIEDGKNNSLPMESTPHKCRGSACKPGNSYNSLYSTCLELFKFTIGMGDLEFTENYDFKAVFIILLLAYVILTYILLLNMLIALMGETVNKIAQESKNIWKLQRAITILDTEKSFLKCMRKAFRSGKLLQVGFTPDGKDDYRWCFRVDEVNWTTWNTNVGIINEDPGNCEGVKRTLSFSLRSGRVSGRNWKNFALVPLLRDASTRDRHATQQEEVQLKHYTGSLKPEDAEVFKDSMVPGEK

Q: With `C=C(C)[C@@]12C[C@@H](C)[C@@]34OC(Cc5ccccc5)(O[C@@H]1[C@@H]3C=C(COC(=O)Cc1c(F)cccc1F)C[C@]1(O)C(=O)C(C)=C[C@@H]41)O2` as the molecule, how does the EC50 read?
A: 11.3 nM

Q: With `C=C(C)[C@@]12C[C@@H](C)[C@@]34OC(Cc5ccccc5)(O[C@@H]1[C@@H]3C=C(COC(=O)Cc1ccc(F)cc1F)C[C@]1(O)C(=O)C(C)=C[C@@H]41)O2` as the molecule, how does the EC50 read?
A: 1.8 nM

Q: Which EC50 does the source give for `C=C(C)[C@@]12C[C@@H](C)[C@@]34OC(Cc5ccccc5)(O[C@@H]1[C@@H]3C=C(COC(=O)Cc1cccc(F)c1F)C[C@]1(O)C(=O)C(C)=C[C@@H]41)O2` here?
A: 9.1 nM

Q: With `C=C(C)[C@@]12C[C@@H](C)[C@@]34OC(Cc5ccccc5)(O[C@@H]1[C@@H]3C=C(COC(=O)Cc1ccc(NS(C)(=O)=O)c(F)c1)C[C@]1(O)C(=O)C(C)=C[C@@H]41)O2` as the molecule, how does the EC50 read?
A: 2.45 nM

Q: Which EC50 does the source give for `C=C(C)[C@@]12C[C@@H](C)[C@@]34OC(Cc5ccccc5)(O[C@@H]1[C@@H]3C=C(CNC(=O)Cc1ccc(NS(C)(=O)=O)cc1)C[C@]1(O)C(=O)C(C)=C[C@@H]41)O2` here?
A: 375 nM

Q: With `C=C(C)[C@@]12C[C@@H](C)[C@@]34OC(Cc5ccccc5)(O[C@@H]1[C@@H]3C=C(COC(=O)Cc1cc(F)cc(F)c1)C[C@]1(O)C(=O)C(C)=C[C@@H]41)O2` as the molecule, how does the EC50 read?
A: 59 nM

Q: Which EC50 does the source give for `C=C(C)[C@@]12C[C@@H](C)[C@@]34OC(Cc5ccccc5)(O[C@@H]1[C@@H]3C=C(COC(=O)Cc1ccccc1F)C[C@]1(O)C(=O)C(C)=C[C@@H]41)O2` here?
A: 4.65 nM

Q: Which EC50 does the source give for `C=C(C)[C@@]12C[C@@H](C)[C@@]34OC(Cc5ccccc5)(O[C@@H]1[C@@H]3C=C(COC(=O)Cc1ccc(F)c(F)c1)C[C@]1(O)C(=O)C(C)=C[C@@H]41)O2` here?
A: 5.5 nM

Q: For `C=C(C)[C@@]12C[C@@H](C)[C@@]34OC(Cc5ccccc5)(O[C@@H]1[C@@H]3C=C(COC(=O)Cc1cc(F)ccc1F)C[C@]1(O)C(=O)C(C)=C[C@@H]41)O2`, which EC50 is on record?
A: 4.21 nM

Q: Which EC50 does the source give for `C=C(C)[C@@]12C[C@@H](C)[C@@]34OC(Cc5ccccc5)(O[C@@H]1[C@@H]3C=C(COC(=O)Cc1ccc(F)cc1)C[C@]1(O)C(=O)C(C)=C[C@@H]41)O2` here?
A: 3.88 nM

Q: For `C=C(C)[C@]12C[C@@H](C)[C@@]34O[C@](Cc5ccccc5)(O[C@@H]1[C@@H]3C=C(COC(=O)Cc1ccc(O)c(OC)c1)C[C@]1(O)C(=O)C(C)=C[C@@H]41)O2` [RESINIFERATOXIN], which EC50 is on record?
A: 0.27 nM

Q: Which EC50 does the source give for `C=C(C)[C@@]12C[C@@H](C)[C@@]34OC(Cc5ccccc5)(O[C@@H]1[C@@H]3C=C(COC(=O)Cc1cccc(F)c1)C[C@]1(O)C(=O)C(C)=C[C@@H]41)O2` here?
A: 1.92 nM

Q: Which EC50 does the source give for `C=C(C)[C@@]12C[C@@H](C)[C@@]34OC(Cc5ccccc5)(O[C@@H]1[C@@H]3C=C(COC(=O)Cc1ccc(NS(C)(=O)=O)cc1)C[C@]1(O)C(=O)C(C)=C[C@@H]41)O2` here?
A: 1.78 nM

Q: With `C=C(C)[C@@]12C[C@@H](C)[C@@]34OC(Cc5ccccc5)(O[C@@H]1[C@@H]3C=C(COC(=O)Cc1ccc(NS(C)(=O)=O)c(OC)c1)C[C@]1(O)C(=O)C(C)=C[C@@H]41)O2` as the molecule, how does the EC50 read?
A: 0.106 nM

Target: Transient receptor potential cation channel subfamily V member 1 (Rattus norvegicus) (UniProt O35433)
Sequence (O35433 whole entry): as above
Assay: Agonist activity at rat TRPV1 receptor expressed in CHO cells assessed as calcium uptake relative to capsaicin
Assay type: functional, cell-based
Settings: not given

Q: Which Activity does the source give for `C=C(C)[C@@]12C[C@@H](C)[C@@]34OC(Cc5ccccc5)(O[C@@H]1[C@@H]3C=C(COC(=O)Cc1c(F)c(F)c(F)c(F)c1F)C[C@]1(O)C(=O)C(C)=C[C@@H]41)O2` here?
A: 23%

Target: Transient receptor potential cation channel subfamily V member 1 (Rattus norvegicus) (UniProt O35433)
Assay: Activity at rat TRPV1 receptor expressed in CHO cells assessed as changes in intracellular calcium levels at 75 pM by calcium imaging
Assay type: cell-based
Settings: not given

Q: With `C=C(C)[C@]12C[C@@H](C)[C@@]34O[C@](Cc5ccccc5)(O[C@@H]1[C@@H]3C=C(COC(=O)Cc1ccc(O)c(OC)c1)C[C@]1(O)C(=O)C(C)=C[C@@H]41)O2` [RESINIFERATOXIN] as the molecule, how does the Activity read?
A: Active

Test system: not listed separately
Assay: Metabolic stability in Sprague-Dawley rat liver microsomes at 10 ug/mL after 60 mins by HPLC
Assay type: ADME, Microsome
Settings: read-out: Stability

Q: For `C=C(C)[C@@]12C[C@@H](C)[C@@]34OC(Cc5ccccc5)(O[C@@H]1[C@@H]3C=C(COC(=O)Cc1ccc(F)cc1F)C[C@]1(O)C(=O)C(C)=C[C@@H]41)O2`, which remaining at 1 h, 10 ug/mL is on record?
A: 57.9%

Q: Which remaining at 1 h, 10 ug/mL does the source give for `C=C(C)[C@]12C[C@@H](C)[C@@]34O[C@](Cc5ccccc5)(O[C@@H]1[C@@H]3C=C(COC(=O)Cc1ccc(O)c(OC)c1)C[C@]1(O)C(=O)C(C)=C[C@@H]41)O2` [RESINIFERATOXIN] here?
A: 57.6%

Q: Which remaining at 1 h, 10 ug/mL does the source give for `C=C(C)[C@@]12C[C@@H](C)[C@@]34OC(Cc5ccccc5)(O[C@@H]1[C@@H]3C=C(COC(=O)Cc1ccc(NS(C)(=O)=O)c(OC)c1)C[C@]1(O)C(=O)C(C)=C[C@@H]41)O2` here?
A: 81.4%

Test system: not listed separately
Assay: Metabolic stability in Sprague-Dawley rat plasma at 10 ug/mL after 240 mins by HPLC
Assay type: ADME, cell-free
Settings: read-out: Stability
In short: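 Compound added to pre-warmed rat plasma to a final 10 μg/mL and incubated 240 min. Stopped with methanol at 0 and 240 min and quantified by LC-MS. Expressed as percent of initial concentration remaining.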

Q: Which remaining at 4 h, 10 ug/mL does the source give for `C=C(C)[C@@]12C[C@@H](C)[C@@]34OC(Cc5ccccc5)(O[C@@H]1[C@@H]3C=C(COC(=O)Cc1ccc(F)cc1F)C[C@]1(O)C(=O)C(C)=C[C@@H]41)O2` here?
A: 88.3%

Q: For `C=C(C)[C@]12C[C@@H](C)[C@@]34O[C@](Cc5ccccc5)(O[C@@H]1[C@@H]3C=C(COC(=O)Cc1ccc(O)c(OC)c1)C[C@]1(O)C(=O)C(C)=C[C@@H]41)O2` [RESINIFERATOXIN], which remaining at 4 h, 10 ug/mL is on record?
A: 71.7%

Q: Which remaining at 4 h, 10 ug/mL does the source give for `C=C(C)[C@@]12C[C@@H](C)[C@@]34OC(Cc5ccccc5)(O[C@@H]1[C@@H]3C=C(COC(=O)Cc1ccc(NS(C)(=O)=O)c(OC)c1)C[C@]1(O)C(=O)C(C)=C[C@@H]41)O2` here?
A: 90.8%

Target: T1, Transient receptor potential cation channel subfamily V member 1
Assay: Displacement of [3H]RTX form rat TRPV1 receptor expressed in CHO/VR1 cell system
Assay type: cell-based
Settings: not given

Q: With `C=C(C)[C@@]12C[C@@H](C)[C@@]34OC(Cc5ccccc5)(O[C@@H]1[C@@H]3C=C(COC(=O)Cc1c(F)cccc1F)C[C@]1(O)C(=O)C(C)=C[C@@H]41)O2` as the molecule, how does the Ki read?
A: 2.69 nM

Q: Which Ki does the source give for `C=C(C)[C@@]12C[C@@H](C)[C@@]34OC(Cc5ccccc5)(O[C@@H]1[C@@H]3C=C(COC(=O)Cc1ccc(F)cc1F)C[C@]1(O)C(=O)C(C)=C[C@@H]41)O2` here?
A: 0.89 nM

Q: Which Ki does the source give for `C=C(C)[C@@]12C[C@@H](C)[C@@]34OC(Cc5ccccc5)(O[C@@H]1[C@@H]3C=C(COC(=O)Cc1cccc(F)c1F)C[C@]1(O)C(=O)C(C)=C[C@@H]41)O2` here?
A: 3.53 nM

Q: For `C=C(C)[C@@]12C[C@@H](C)[C@@]34OC(Cc5ccccc5)(O[C@@H]1[C@@H]3C=C(COC(=O)Cc1ccc(NS(C)(=O)=O)c(F)c1)C[C@]1(O)C(=O)C(C)=C[C@@H]41)O2`, which Ki is on record?
A: 0.84 nM

Q: For `C=C(C)[C@@]12C[C@@H](C)[C@@]34OC(Cc5ccccc5)(O[C@@H]1[C@@H]3C=C(CNC(=O)Cc1ccc(NS(C)(=O)=O)cc1)C[C@]1(O)C(=O)C(C)=C[C@@H]41)O2`, which Ki is on record?
A: 320 nM

Q: For `C=C(C)[C@@]12C[C@@H](C)[C@@]34OC(Cc5ccccc5)(O[C@@H]1[C@@H]3C=C(COC(=O)Cc1cc(F)cc(F)c1)C[C@]1(O)C(=O)C(C)=C[C@@H]41)O2`, which Ki is on record?
A: 8.3 nM

Q: For `C=C(C)[C@@]12C[C@@H](C)[C@@]34OC(Cc5ccccc5)(O[C@@H]1[C@@H]3C=C(COC(=O)Cc1ccc(F)c(F)c1)C[C@]1(O)C(=O)C(C)=C[C@@H]41)O2`, which Ki is on record?
A: 0.98 nM

Q: For `C=C(C)[C@@]12C[C@@H](C)[C@@]34OC(Cc5ccccc5)(O[C@@H]1[C@@H]3C=C(COC(=O)Cc1c(F)c(F)c(F)c(F)c1F)C[C@]1(O)C(=O)C(C)=C[C@@H]41)O2`, which Ki is on record?
A: 135 nM

Q: With `C=C(C)[C@@]12C[C@@H](C)[C@@]34OC(Cc5ccccc5)(O[C@@H]1[C@@H]3C=C(COC(=O)Cc1cc(F)ccc1F)C[C@]1(O)C(=O)C(C)=C[C@@H]41)O2` as the molecule, how does the Ki read?
A: 0.4 nM

Q: For `C=C(C)[C@@]12C[C@@H](C)[C@@]34OC(Cc5ccccc5)(O[C@@H]1[C@@H]3C=C(COC(=O)Cc1ccc(F)cc1)C[C@]1(O)C(=O)C(C)=C[C@@H]41)O2`, which Ki is on record?
A: 3.1 nM

Q: Which Ki does the source give for `C=C(C)[C@]12C[C@@H](C)[C@@]34O[C@](Cc5ccccc5)(O[C@@H]1[C@@H]3C=C(COC(=O)Cc1ccc(O)c(OC)c1)C[C@]1(O)C(=O)C(C)=C[C@@H]41)O2` [RESINIFERATOXIN] here?
A: 0.0426 nM

Q: With `C=C(C)[C@@]12C[C@@H](C)[C@@]34OC(Cc5ccccc5)(O[C@@H]1[C@@H]3C=C(COC(=O)Cc1cccc(F)c1)C[C@]1(O)C(=O)C(C)=C[C@@H]41)O2` as the molecule, how does the Ki read?
A: 2.4 nM

Q: Which Ki does the source give for `C=C(C)[C@@]12C[C@@H](C)[C@@]34OC(Cc5ccccc5)(O[C@@H]1[C@@H]3C=C(COC(=O)Cc1ccc(NS(C)(=O)=O)cc1)C[C@]1(O)C(=O)C(C)=C[C@@H]41)O2` here?
A: 6.81 nM

Q: Which Ki does the source give for `C=C(C)[C@@]12C[C@@H](C)[C@@]34OC(Cc5ccccc5)(O[C@@H]1[C@@H]3C=C(COC(=O)Cc1ccc(NS(C)(=O)=O)c(OC)c1)C[C@]1(O)C(=O)C(C)=C[C@@H]41)O2` here?
A: 0.228 nM
